Laboratory results taken from ChEMBL document CHEMBL2407064 (J Med Chem, 2013).
Calls of active or inactive are those of the source. The rule behind the calls is not given here.

Columns and labels:
Mus musculus [1] = assay: Antidepressant-like activity in BALB/cJ mouse assessed as decrease in immobility time at 1 mg/kg, po administered 30 mins before test measured for 6 mins by forced swimming test; format: functional, organism-based; design: dose 1 mg/kg
How it was run: (§1)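 Male BALB/cJ mice, 8–10 weeks old. Drugs dissolved in water and given i.p. or orally at 10 ml/kg, 30 min before the trial. Sertraline 20 mg/kg was the positive control. Each mouse was placed in a glass cylinder with 12 cm of 23 ± 1 °C water, and immobility (floating) was timed over a 6 min trial. ANOVA with Fisher's LSD; n = 9–10/group.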

Mus musculus [2] = assay: Antidepressant-like activity in BALB/cJ mouse assessed as decrease in immobility time at 1 mg/kg, ip administered 30 mins before test measured for 6 mins by forced swimming test; format: functional, organism-based; design: dose 1 mg/kg; how it was run: as §1
[3] = target: T1, Acetylcholine receptor; alpha1/beta1/delta/gamma (Homo sapiens) (UniProt P02708+P07510+P11230+Q07001); assay: Antagonist activity at alpha1beta1gammadelta nAChR in human TE671/RD cells assessed as inhibition of carbamylcholine-induced 86Rb+ ion efflux preincubated for 10 mins by liquid scintillation counting analysis; format: cell-based
[4] = target: T1, Acetylcholine receptor; alpha1/beta1/delta/gamma (Homo sapiens); assay: Agonist activity at alpha1beta1gammadelta nAChR in human TE671/RD cells assessed as stimulation of 86Rb+ ion efflux after 5 mins by liquid scintillation counting analysis; format: cell-based
How it was run: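 Human TE671/RD cells, which natively express muscle-type α1β1γδ nAChRs, maintained at low passage (1–26) and split 1/300 weekly. 86Rb+ efflux. Agonism given as EC50 with efficacy normalized to carbamylcholine.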

Salmonella typhimurium [5] = assay: Genotoxicity in Salmonella typhimurium TA1537 up to 3 x 10^5 uM by Ames test in presence of liver S9 fraction; format: toxicity, organism-based; settings: salmonella enterica subsp. enterica serovar typhimurium
Salmonella typhimurium [6] = assay: Genotoxicity in Salmonella typhimurium TA1537 up to 3 x 10^5 uM by Ames test; format: toxicity, organism-based; settings: salmonella enterica subsp. enterica serovar typhimurium
Mus musculus [7] = assay: Toxicity in BALB/cJ mouse assessed as mortality at 10 mg/kg, ip; format: organism-based; design: dose 10 mg/kg, route intraperitoneal; settings: in vivo
Mus musculus [8] = assay: Toxicity in BALB/cJ mouse assessed as occurrence of tremor at 5 mg/kg, ip; format: organism-based; design: dose 5 mg/kg, route intraperitoneal; settings: in vivo
Mus musculus [9] = assay: Toxicity in BALB/cJ mouse assessed as sedative effect at 5 mg/kg, ip; format: organism-based; design: dose 5 mg/kg, route intraperitoneal; settings: in vivo
[10] = target: T2, Neuronal acetylcholine receptor; alpha3/alpha6/beta2/beta3 (Homo sapiens, UniProt P17787+P32297+Q05901+Q15825); assay: Antagonist activity at human alpha6/alpha3beta2beta3 nAChR expressed in human SHEP1 cells assessed as inhibition of carbamylcholine-induced 86Rb+ ion efflux preincubated for 10 mins by liquid scintillation counting analysis; format: cell-based
T2 sequence (P17787 whole entry): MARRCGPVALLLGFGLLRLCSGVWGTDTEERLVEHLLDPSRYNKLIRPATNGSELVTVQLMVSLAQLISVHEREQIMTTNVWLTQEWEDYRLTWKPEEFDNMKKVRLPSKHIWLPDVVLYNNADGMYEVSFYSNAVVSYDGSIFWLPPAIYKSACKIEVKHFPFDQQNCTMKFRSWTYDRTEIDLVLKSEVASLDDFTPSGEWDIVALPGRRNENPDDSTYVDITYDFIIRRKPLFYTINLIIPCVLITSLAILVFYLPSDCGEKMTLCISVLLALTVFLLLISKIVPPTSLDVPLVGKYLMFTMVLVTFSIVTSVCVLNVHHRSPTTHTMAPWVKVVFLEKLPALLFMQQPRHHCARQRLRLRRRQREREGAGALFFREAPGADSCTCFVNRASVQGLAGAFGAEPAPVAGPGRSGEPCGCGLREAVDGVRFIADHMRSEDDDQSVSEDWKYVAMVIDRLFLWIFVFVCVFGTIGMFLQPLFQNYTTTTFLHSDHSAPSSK
T2 sequence (P32297 whole entry): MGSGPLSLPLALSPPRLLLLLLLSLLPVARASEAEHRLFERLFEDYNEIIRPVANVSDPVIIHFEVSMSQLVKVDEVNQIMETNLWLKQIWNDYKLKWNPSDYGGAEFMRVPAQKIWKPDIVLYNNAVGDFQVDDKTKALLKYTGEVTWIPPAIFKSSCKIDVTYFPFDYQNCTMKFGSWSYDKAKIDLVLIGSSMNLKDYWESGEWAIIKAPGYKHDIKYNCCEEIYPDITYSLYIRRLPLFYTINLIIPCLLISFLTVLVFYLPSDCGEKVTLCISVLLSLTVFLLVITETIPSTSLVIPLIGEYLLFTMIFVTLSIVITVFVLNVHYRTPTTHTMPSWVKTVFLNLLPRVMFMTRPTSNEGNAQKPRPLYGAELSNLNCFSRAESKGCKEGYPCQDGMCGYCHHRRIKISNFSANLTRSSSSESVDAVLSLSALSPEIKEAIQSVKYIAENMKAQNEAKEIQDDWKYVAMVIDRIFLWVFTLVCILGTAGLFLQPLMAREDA
T2 sequence (Q15825 whole entry): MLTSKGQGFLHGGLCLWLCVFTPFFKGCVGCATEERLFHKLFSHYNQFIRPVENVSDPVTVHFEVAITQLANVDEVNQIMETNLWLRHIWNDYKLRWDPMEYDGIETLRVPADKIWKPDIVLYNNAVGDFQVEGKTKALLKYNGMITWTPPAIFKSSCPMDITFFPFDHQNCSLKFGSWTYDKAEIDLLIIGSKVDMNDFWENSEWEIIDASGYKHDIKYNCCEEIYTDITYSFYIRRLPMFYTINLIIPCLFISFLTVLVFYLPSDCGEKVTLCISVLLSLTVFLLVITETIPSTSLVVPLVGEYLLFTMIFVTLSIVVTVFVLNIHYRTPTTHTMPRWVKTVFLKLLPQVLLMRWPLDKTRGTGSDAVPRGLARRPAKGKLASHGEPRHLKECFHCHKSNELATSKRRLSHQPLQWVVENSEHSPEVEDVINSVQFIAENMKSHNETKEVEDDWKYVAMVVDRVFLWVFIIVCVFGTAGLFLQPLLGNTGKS
T2 sequence (Q05901 whole entry): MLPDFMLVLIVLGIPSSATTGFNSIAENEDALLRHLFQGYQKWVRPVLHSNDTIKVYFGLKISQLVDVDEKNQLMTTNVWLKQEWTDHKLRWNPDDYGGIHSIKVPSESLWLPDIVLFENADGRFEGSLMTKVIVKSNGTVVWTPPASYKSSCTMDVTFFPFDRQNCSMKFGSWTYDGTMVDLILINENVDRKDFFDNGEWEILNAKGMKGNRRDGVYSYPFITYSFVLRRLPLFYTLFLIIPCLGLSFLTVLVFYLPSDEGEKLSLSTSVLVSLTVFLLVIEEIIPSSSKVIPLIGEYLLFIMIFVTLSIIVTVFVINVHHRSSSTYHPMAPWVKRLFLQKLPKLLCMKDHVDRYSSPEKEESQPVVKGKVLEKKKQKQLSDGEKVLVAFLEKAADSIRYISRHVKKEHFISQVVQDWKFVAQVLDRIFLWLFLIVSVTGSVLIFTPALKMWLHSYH

[11] = target: T2, Neuronal acetylcholine receptor; alpha3/alpha6/beta2/beta3; assay: Agonist activity at human alpha6/alpha3beta2beta3 nAChR expressed in human SHEP1 cells assessed as stimulation of 86Rb+ ion efflux after 5 mins by liquid scintillation counting analysis; format: cell-based
[12] = Chemical stability of the compound at room temperature; format: physicochemical
Salmonella typhimurium [13] = assay: Genotoxicity in Salmonella typhimurium TA1537 at 50 to 100 uM by Ames test in presence of liver S9 fraction; format: toxicity, organism-based; settings: salmonella enterica subsp. enterica serovar typhimurium, s9, 100 µM
How it was run: (§2)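 Bacterial reverse mutation (Ames) test in TA98, TA100, TA1535 and TA1537 strains, with and without liver S9 metabolic activation. Test concentrations 5, 10, 50 and 100 μM.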

Salmonella typhimurium [14] = assay: Genotoxicity in Salmonella typhimurium TA1537 at 5 to 10 uM by Ames test in presence of liver S9 fraction; format: toxicity, organism-based; settings: salmonella enterica subsp. enterica serovar typhimurium, s9, 10 µM
Salmonella typhimurium [15] = assay: Genotoxicity in Salmonella typhimurium TA1535 at 5 to 100 uM by Ames test in presence of liver S9 fraction; format: toxicity, organism-based; settings: salmonella enterica subsp. enterica serovar typhimurium, s9, 100 µM; how it was run: as §2
Salmonella typhimurium [16] = assay: Genotoxicity in Salmonella typhimurium TA100 at 5 to 100 uM by Ames test in presence of liver S9 fraction; format: toxicity, organism-based; settings: salmonella enterica subsp. enterica serovar typhimurium, s9, 100 µM; how it was run: as §2
Salmonella typhimurium [17] = assay: Genotoxicity in Salmonella typhimurium TA98 at 5 to 100 uM by Ames test in presence of liver S9 fraction; format: toxicity, organism-based; settings: salmonella enterica subsp. enterica serovar typhimurium, s9, 100 µM; how it was run: as §2
Salmonella typhimurium [18] = assay: Genotoxicity in Salmonella typhimurium TA1537 at 5 to 100 uM by Ames test; format: toxicity, organism-based; settings: salmonella enterica subsp. enterica serovar typhimurium; how it was run: as §2
Salmonella typhimurium [19] = assay: Genotoxicity in Salmonella typhimurium TA1535 at 5 to 100 uM by Ames test; format: toxicity, organism-based; settings: salmonella enterica subsp. enterica serovar typhimurium; how it was run: as §2
Salmonella typhimurium [20] = assay: Genotoxicity in Salmonella typhimurium TA100 at 5 to 100 uM by Ames test; format: toxicity, organism-based; settings: salmonella enterica subsp. enterica serovar typhimurium; how it was run: as §2
Salmonella typhimurium [21] = assay: Genotoxicity in Salmonella typhimurium TA98 at 5 to 100 uM by Ames test; format: toxicity, organism-based; settings: salmonella enterica subsp. enterica serovar typhimurium; how it was run: as §2
Caco-2 [22] = assay: Permeability from basolateral to apical side in human Caco2 cells at pH 7.4; format: ADME, cell-based; settings: caco-2, pH 7.4
How it was run: (§3)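 Bidirectional Caco-2 monolayer permeability, apical-to-basolateral and basolateral-to-apical, at pH 7.4 on both sides. Run with and without the P-gp inhibitor verapamil. Apparent permeability given in cm/s.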

Caco-2 [23] = assay: Permeability from apical to basolateral side in human Caco2 cells at pH 7.4; format: ADME, cell-based; settings: caco-2, pH 7.4; how it was run: as §3
Plasma [24] = assay: Plasma protein binding in CD-1 mouse at 10 uM; format: ADME, cell-free
How it was run: (§4)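 Plasma protein binding measured in human and CD-1 mouse plasma at 10 μM test compound, given as percent bound.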

Plasma [25] = assay: Plasma protein binding in human at 10 uM; format: ADME, cell-free; how it was run: as §4
hERG (KCNH2) [26] = target: T3, hERG (KCNH2) (Homo sapiens, UniProt Q12809); assay: Inhibition of human ERG at 1 uM relative to control
T3 sequence (Q12809 whole entry): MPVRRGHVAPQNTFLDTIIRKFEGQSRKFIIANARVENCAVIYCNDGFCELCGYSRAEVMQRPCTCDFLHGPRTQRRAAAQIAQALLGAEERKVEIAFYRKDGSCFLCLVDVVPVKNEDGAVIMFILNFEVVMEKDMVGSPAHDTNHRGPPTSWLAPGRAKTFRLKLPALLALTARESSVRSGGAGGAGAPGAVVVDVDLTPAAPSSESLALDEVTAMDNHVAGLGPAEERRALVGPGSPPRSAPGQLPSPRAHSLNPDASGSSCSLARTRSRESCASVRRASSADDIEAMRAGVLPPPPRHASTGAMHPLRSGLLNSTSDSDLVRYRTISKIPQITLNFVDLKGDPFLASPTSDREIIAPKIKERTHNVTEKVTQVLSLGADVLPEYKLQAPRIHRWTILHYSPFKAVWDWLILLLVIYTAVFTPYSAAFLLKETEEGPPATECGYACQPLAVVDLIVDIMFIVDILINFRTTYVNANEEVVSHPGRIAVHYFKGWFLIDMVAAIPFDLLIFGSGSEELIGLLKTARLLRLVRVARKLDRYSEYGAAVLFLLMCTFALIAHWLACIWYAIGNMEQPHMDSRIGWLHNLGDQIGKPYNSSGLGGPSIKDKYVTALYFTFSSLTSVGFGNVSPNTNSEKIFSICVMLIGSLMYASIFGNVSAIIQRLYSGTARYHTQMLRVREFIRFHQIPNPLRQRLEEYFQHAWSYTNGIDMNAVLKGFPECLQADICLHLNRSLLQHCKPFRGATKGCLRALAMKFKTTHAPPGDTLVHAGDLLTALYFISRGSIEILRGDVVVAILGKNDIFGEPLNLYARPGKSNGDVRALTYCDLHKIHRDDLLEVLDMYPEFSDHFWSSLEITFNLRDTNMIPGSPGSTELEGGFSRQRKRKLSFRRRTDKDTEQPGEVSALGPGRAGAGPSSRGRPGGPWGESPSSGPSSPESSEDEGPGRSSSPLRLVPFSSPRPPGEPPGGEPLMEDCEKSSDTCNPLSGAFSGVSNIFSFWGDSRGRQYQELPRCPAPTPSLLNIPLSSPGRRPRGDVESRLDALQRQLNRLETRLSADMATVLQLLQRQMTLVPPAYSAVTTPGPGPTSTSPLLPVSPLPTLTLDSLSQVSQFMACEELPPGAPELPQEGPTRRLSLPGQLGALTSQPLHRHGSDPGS
How it was run: (§5)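 Human ERG inhibition tested at three concentrations (0.1, 1 and 10 μM), expressed as percent inhibition.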

hERG (KCNH2) [27] = target: T3, hERG (KCNH2); assay: Inhibition of human ERG at 10 uM relative to control; how it was run: as §5
CYP3A = assay: Inhibition of CYP3A (unknown origin) at 10 uM relative to control; format: ADME; settings: human
How it was run: (§6)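 Inhibition of CYP1A, CYP2C9, CYP2C19, CYP2D6 and CYP3A isoforms measured in the presence of 10 μM test compound, expressed as percent inhibition.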

hERG (KCNH2) [28] = target: T3, hERG (KCNH2); assay: Inhibition of human ERG at 0.1 uM relative to control; how it was run: as §5
CYP2D6 = CYP2D6 (Homo sapiens, UniProt P10635); assay: Inhibition of CYP2D6 (unknown origin) at 10 uM relative to control; format: ADME; how it was run: as §6
CYP2D6, sequence (P10635 whole entry): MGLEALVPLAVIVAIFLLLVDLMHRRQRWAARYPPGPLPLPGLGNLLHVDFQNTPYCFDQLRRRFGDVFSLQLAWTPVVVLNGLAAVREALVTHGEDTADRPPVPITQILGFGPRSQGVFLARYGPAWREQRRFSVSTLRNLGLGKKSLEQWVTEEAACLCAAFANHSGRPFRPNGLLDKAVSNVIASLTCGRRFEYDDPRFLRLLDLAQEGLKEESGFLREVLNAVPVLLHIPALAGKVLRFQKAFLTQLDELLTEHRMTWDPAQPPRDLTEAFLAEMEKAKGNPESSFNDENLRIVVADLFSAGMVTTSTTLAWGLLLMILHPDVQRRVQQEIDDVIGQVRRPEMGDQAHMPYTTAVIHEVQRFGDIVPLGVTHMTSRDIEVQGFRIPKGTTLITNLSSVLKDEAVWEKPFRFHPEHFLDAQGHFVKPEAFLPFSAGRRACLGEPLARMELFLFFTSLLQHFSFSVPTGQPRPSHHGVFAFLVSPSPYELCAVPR

CYP2C9 = CYP2C9 (Homo sapiens, UniProt P11712); assay: Inhibition of CYP2C9 (unknown origin) at 10 uM relative to control; format: ADME; how it was run: as §6
CYP2C9, sequence (P11712 whole entry): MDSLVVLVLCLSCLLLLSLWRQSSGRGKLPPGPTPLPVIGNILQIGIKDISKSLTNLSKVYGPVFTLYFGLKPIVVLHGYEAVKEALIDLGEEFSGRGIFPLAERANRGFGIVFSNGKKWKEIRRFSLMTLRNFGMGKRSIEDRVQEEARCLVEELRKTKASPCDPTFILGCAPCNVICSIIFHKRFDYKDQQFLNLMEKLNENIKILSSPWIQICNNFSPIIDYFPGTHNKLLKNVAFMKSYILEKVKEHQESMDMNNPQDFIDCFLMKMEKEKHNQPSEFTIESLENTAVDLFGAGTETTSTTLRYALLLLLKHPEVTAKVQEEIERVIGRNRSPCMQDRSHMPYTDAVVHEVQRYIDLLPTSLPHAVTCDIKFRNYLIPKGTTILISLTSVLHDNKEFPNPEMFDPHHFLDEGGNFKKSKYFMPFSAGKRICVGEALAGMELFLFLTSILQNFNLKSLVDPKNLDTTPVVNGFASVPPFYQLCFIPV

CYP2C19 = CYP2C19 (Homo sapiens, UniProt P33261); assay: Inhibition of CYP2C19 (unknown origin) at 10 uM relative to control; format: ADME; how it was run: as §6
[29] = Metabolic stability in human hepatocytes assessed as compound remaining at 1 uM after 2 hrs; format: ADME, cell-based, Hepatocyte; settings: read-out: Stability
How it was run: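 Cryopreserved human hepatocytes incubated with 1 μM test compound for 2 h. Percent parent compound remaining unchanged was measured.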

[30] = Metabolic stability in CD-1 mouse liver microsomes assessed as compound remaining at 0.1 uM after 1 hr; format: ADME, Microsome; settings: CD-1, liver microsomes; read-out: Stability
How it was run: (§7)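 Human or CD-1 mouse liver microsomes incubated with 0.1 μM test compound for 1 h. Percent parent compound remaining unchanged was measured.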

[31] = Metabolic stability in human liver microsomes assessed as compound remaining at 0.1 uM after 1 hr; format: ADME, Microsome; settings: read-out: Stability; how it was run: as §7
[32] = target: T4, Neuronal acetylcholine receptor; alpha4/beta2 (Homo sapiens, UniProt P17787+P43681); assay: Antagonist activity at human alpha4beta2 nACHR expressed in human SHEP1 cells assessed as inhibition of carbamylcholine-induced 86Rb+ ion efflux preincubated for 10 mins by liquid scintillation counting analysis; format: cell-based
T4 sequence (P17787 whole entry): as the sequence (P17787 whole entry) above
T4 sequence (P43681 whole entry): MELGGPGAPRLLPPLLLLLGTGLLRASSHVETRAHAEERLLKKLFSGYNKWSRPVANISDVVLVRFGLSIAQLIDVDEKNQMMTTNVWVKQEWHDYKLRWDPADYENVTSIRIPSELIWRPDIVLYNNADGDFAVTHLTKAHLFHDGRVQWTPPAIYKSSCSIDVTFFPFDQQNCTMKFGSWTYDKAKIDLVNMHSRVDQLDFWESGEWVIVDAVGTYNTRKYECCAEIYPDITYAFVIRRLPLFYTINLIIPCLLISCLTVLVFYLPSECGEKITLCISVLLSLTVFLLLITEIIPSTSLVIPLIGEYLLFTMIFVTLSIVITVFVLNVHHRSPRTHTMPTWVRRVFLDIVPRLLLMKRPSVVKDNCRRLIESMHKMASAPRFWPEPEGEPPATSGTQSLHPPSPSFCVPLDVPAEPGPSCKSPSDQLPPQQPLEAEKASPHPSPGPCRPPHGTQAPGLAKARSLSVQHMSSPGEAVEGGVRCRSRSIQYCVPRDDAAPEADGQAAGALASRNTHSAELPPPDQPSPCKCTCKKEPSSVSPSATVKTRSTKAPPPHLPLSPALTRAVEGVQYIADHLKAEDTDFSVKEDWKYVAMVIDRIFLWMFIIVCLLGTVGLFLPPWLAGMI

[33] = target: T4, Neuronal acetylcholine receptor; alpha4/beta2; assay: Agonist activity at human alpha4beta2 nACHR expressed in human SHEP1 cells assessed as stimulation of 86Rb+ ion efflux after 5 mins by liquid scintillation counting analysis; format: cell-based
Mus musculus [34] = assay: Antidepressant-like activity in BALB/cJ mouse assessed as decrease in immobility time at 20 mg/kg, ip administered 30 mins before test measured for 6 mins by forced swimming test; format: functional, organism-based; design: dose 20 mg/kg; how it was run: as §1
Mus musculus [35] = assay: Antidepressant-like activity in BALB/cJ mouse assessed as decrease in immobility time at 1 to 10 mg/kg, ip administered 30 mins before test measured for 6 mins by forced swimming test; format: functional, organism-based; how it was run: as §1

In the case of `COCC[C@H]1C[C@@H]1c1cncc(OC[C@@H]2CCCN2C)c1`, the Activity (Mus musculus [1]) is reported as “Active”, the Activity (Mus musculus [2]) is reported as “Active” and the inhibition [3] is reported as “inactive”. For the same compound, the Activity [4] was “Active”.

For `COCC[C@H]1C[C@@H]1c1cncc(OC[C@@H]2CCCN2C)c1.O=C(O)C(O)C(O)C(=O)O`, the Activity (Salmonella typhimurium [5]) was “Non-toxic” and the Activity (Salmonella typhimurium [6]) was “Non-toxic”.

With `COCC[C@H]1C[C@@H]1c1cncc(OC[C@H]2CCNC2)c1.O=C(O)C(F)(F)F` (single isomer, unassigned) the Activity (Mus musculus [7]) was “Toxic”, the Activity (Mus musculus [8]) was “Toxic” and the Activity (Mus musculus [9]) was “Toxic”. For the same compound, the inhibition [3] was “inactive” and the Activity [4] was “Active”.

In the case of `COCC[C@H]1C[C@@H]1c1cncc(OC[C@@H]2CCN2)c1`, the IC50 [10] is reported as 9.7 nM and the EC50 [11] is reported as 7.4 nM.

With `COCC[C@H]1C[C@@H]1c1cncc(OC[C@@H]2CCCN2C)c1.O=C(O)C(F)(F)F` the Stability [12] was “Stable”, the Activity (Salmonella typhimurium [13]) was “Toxic” and the Activity (Salmonella typhimurium [14]) was “Non-toxic”. The Activity (Salmonella typhimurium [15]) was “Non-toxic”, the Activity (Salmonella typhimurium [16]) was “Non-toxic” and the Activity (Salmonella typhimurium [17]) was “Non-toxic”. The Activity (Salmonella typhimurium [18]) was “Non-toxic”, the Activity (Salmonella typhimurium [19]) was “Non-toxic” and the Activity (Salmonella typhimurium [20]) was “Non-toxic”. For the same compound, the Activity (Salmonella typhimurium [21]) was “Non-toxic”, the permeability (Caco-2 [22]) was 18.4 ×10⁻⁶ cm/s and the permeability (Caco-2 [23]) was 90.9 ×10⁻⁶ cm/s. The PPB (Plasma [24]) was 11%, the PPB (Plasma [25]) was 31% and the inhibition at 1 µM (hERG (KCNH2) [26]) was 7%. For the same compound, the inhibition at 10 µM (hERG (KCNH2) [27]) was 23%, the inhibition at 10 µM (CYP3A) was 10% and the inhibition at 0.1 µM (hERG (KCNH2) [28]) was 4%. The inhibition at 10 µM (CYP2D6) was 44%, the inhibition at 10 µM (CYP2C9) was 30% and the inhibition at 10 µM (CYP2C19) was 21%. It also gave a remaining at 2 h, 1 µM [29] of 85.7%, a remaining at 1 h, 0.1 µM [30] of 90.1% and a remaining at 1 h, 0.1 µM [31] of 103%. The IC50 [10] was 23.9 nM, the IC50 [32] was 20 nM and the EC50 [11] was 9 nM. For the same compound, the EC50 [33] was 14.4 nM.

In the case of `CN[C@H]1CC[C@@H](c2ccc(Cl)c(Cl)c2)c2ccccc21`, the Activity (Mus musculus [34]) is reported as “Active”.

In the case of `COCC[C@H]1C[C@@H]1c1cncc(OC[C@@H]2CCCN2)c1`, the Activity (Mus musculus [35]) is reported as “inactive”, the inhibition [3] is reported as “inactive” and the IC50 [10] is reported as 223 nM. The Activity [4] was “Active” and the EC50 [11] was 51.5 nM.
